Data reported in ChEMBL document CHEMBL1123966, “Ring-substituted [1,2-bis(4-hydroxyphenyl)ethylenediamine]dichloroplatinum (II) complexes: compounds with a selective effect on the hormone-dependent mammary carcinoma” (1988).

Assays:
MCF7S [1] = experiment: Cell growth inhibition in hormone dependent MCF 7 breast cancer cells; format: functional, cell-based; details: Homo sapiens
MCF7S [2] = experiment: Incorporation of [3H]- thymidine in hormone dependent MCF-7 breast cancer cells; format: functional, cell-based; details: Homo sapiens
MDA-MB-231 [3] = experiment: Incorporation of [3H]- thymidine into hormone independent MDA-MB-231 breast cancer cells; format: functional, cell-based; details: Homo sapiens
MDA-MB-231 [4] = experiment: Cell growth inhibition in hormone independent MDA-MB-231 breast cancer cells; format: functional, cell-based; details: Homo sapiens
MDA-MB-231 [5] = experiment: Incorporation of [3H]- thymidine in hormone independent MDA-MB-231 breast cancer cells; format: functional, cell-based; details: Homo sapiens
[6] = Cell growth inhibition MXT-ER- breast cancer cells at a dose of 11.3 mg/kg; format: functional, organism-based; design: dose 11.3 mg/kg; details: Mus musculus, Cancer cell lines
In short: (§1)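 Hormone-independent MXT mammary carcinoma (ER−) in mice. Equimolar doses (2 × 10⁻⁵ M/kg) were given sc three times a week (Mon, Wed, Fri) in polyethylene glycol 400/H₂O (1:1), or in olive oil for some agents. Median tumor area was measured at the end of a 2-week therapy and expressed as T/C %.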

[7] = Cell growth inhibition MXT-ER+ breast cancer cells at a dose of 11.3 mg/kg; format: functional, organism-based; design: dose 11.3 mg/kg; details: Mus musculus, Cancer cell lines
In short: (§2)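 Hormone-dependent MXT mammary carcinoma (ER+) model. Equimolar doses (2 × 10⁻⁵ M/kg) were given sc three times weekly (Mon, Wed, Fri) as a solution or suspension in polyethylene glycol 400/H₂O (1:1); some agents were given in olive oil. Median tumor weight was taken at the end of 6 weeks of therapy and given as T/C %. Significance was tested by the Wilcoxon-Mann-Whitney U test.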

Mus musculus [8] = experiment: Median tumor weight of MXT (mammary carcinoma) ER+ determined at the end of 6 week therapy at a dose of 11.3 mg/kg; format: functional, organism-based; design: dose 11.3 mg/kg; in short: as §2
Mus musculus [9] = species: Mus musculus; experiment: Uterotrophic effect in BDF1 mouse measured as([weight of uterus (mg)/body weight (g)] *100); format: functional
In short: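 Female BDF1 mice carrying MXT ER+ mammary carcinoma were dosed in olive oil, sc, three times a week, for 6 weeks. At the end of therapy, uterotropic effect = [uterus dry weight (mg)/body weight (g)] × 100, given as mean ± SD and as T/C % versus control. Significance was by the U test.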

Mus musculus [10] = experiment: Uterotrophic effect in BDF1 mouse at a dose of 11.3 mg/kg; format: functional, organism-based; design: dose 11.3 mg/kg; details: Uterus
In short: (§3)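 Uterus of BDF1 mice in the MXT ER+ study. Equimolar dosing at 2 × 10⁻⁵ M/kg, sc in PEG 400/H₂O 1:1 three times a week (Mon/Wed/Fri). Uterine response = [uterus dry weight (mg)/body weight (g)] × 100, determined after 6 weeks of therapy; U test.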

[11] = Cell growth inhibition MXT-ER+ breast cancer cells at a dose of 12.9 mg/kg; format: functional, organism-based; design: dose 12.9 mg/kg; details: Mus musculus, Cancer cell lines; in short: as §2
Mus musculus [12] = experiment: Median tumor weight of MXT (mammary carcinoma) ER+ determined at the end of 6 week therapy at a dose of 12.9 mg/kg; format: functional, organism-based; design: dose 12.9 mg/kg
In short: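 BDF1 mice with hormone-dependent MXT mammary carcinoma (ER+). Equimolar dosing at 2 × 10⁻⁵ M/kg, given sc in olive oil three times a week (Mon/Wed/Fri) for 6 weeks. Median tumor weight was taken at the end of therapy and compared with controls by the Wilcoxon–Mann–Whitney U test.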

[13] = Cell growth inhibition MXT-ER- breast cancer cells at a dose of 12.9 mg/kg; format: functional, organism-based; design: dose 12.9 mg/kg; details: Mus musculus, Cancer cell lines; in short: as §1
Mus musculus [14] = experiment: Uterotrophic effect in BDF1 mouse at a dose of 12.9 mg/kg; format: functional, organism-based; design: dose 12.9 mg/kg; details: Uterus
In short: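 Uterus of BDF1 mice in the MXT ER+ study. Equimolar dosing at 2 × 10⁻⁵ M/kg, sc in olive oil three times a week (Mon/Wed/Fri). Uterine response = [uterus dry weight (mg)/body weight (g)] × 100, determined at the end of the 6-week therapy; U test.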

[15] = Cell growth inhibition MXT-ER- breast cancer cells at a dose of 10.9 mg/kg; format: functional, organism-based; design: dose 10.9 mg/kg; details: Mus musculus, Cancer cell lines; in short: as §1
[16] = Cell growth inhibition MXT-ER+ breast cancer cells at a dose of 10.9 mg/kg; format: functional, organism-based; design: dose 10.9 mg/kg; details: Mus musculus, Cancer cell lines; in short: as §2
Mus musculus [17] = experiment: Median tumor weight of MXT (mammary carcinoma) ER+ determined at the end of 6 week therapy at a dose of 10.9 mg/kg; format: functional, organism-based; design: dose 10.9 mg/kg; in short: as §2
Mus musculus [18] = experiment: Uterotrophic effect in BDF1 mouse at a dose of 10.9 mg/kg; format: functional, organism-based; design: dose 10.9 mg/kg; details: Uterus; in short: as §3
[19] = Cell growth inhibition of MXT-ER+ breast cancer cells at a dose of 13.4 mg/kg; format: functional, organism-based; design: dose 13.4 mg/kg; details: Mus musculus, Cancer cell lines; in short: as §2
Mus musculus [20] = experiment: Median tumor weight of MXT ER+ determined at the end of 6 week therapy at a dose of 13.4 mg/kg; format: functional, organism-based; design: dose 13.4 mg/kg
In short: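 BDF1 mice with hormone-dependent MXT mammary carcinoma (ER+). Equimolar dosing at 2 × 10⁻⁵ M/kg, given sc three times a week (Mon/Wed/Fri) for 6 weeks as a solution or suspension in PEG 400/H₂O 1:1. Median tumor weight was taken at the end of therapy; U test (Wilcoxon, Mann, Whitney).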

[21] = Cell growth inhibition of MXT-ER- breast cancer cells at a dose of 13.4 mg/kg; format: functional, organism-based; design: dose 13.4 mg/kg; details: Mus musculus, Cancer cell lines; in short: as §1
Mus musculus [22] = experiment: Uterotrophic effect in BDF1 mouse at a dose of 13.4 mg/kg; format: functional, organism-based; design: dose 13.4 mg/kg; details: Uterus; in short: as §3

Row | Substance | ED50 (MCF7S [1]) [nM] | T/C (MCF7S [1]) [%] | ED50 (MCF7S [2]) [nM] | T/C (MCF7S [2]) [%] | ED50 (MDA-MB-231 [3]) [nM] | ED50 (MDA-MB-231 [4]) [nM] | T/C (MDA-MB-231 [4]) [%] | T/C (MDA-MB-231 [5]) [%] | Effect (Mus musculus [9]) | also measured
1 | meso-2-PtCl2(2-6-(CH3)2) | 3100 | 17 | 900 | 4 | 2700 | 2700 | 34 | 28 | 86.6 | T/C [6]: 63%; T/C [7]: 9%; Med tumor weight (Mus musculus [8]): 40 mg; T/C (Mus musculus [10]): 96%
2 | meso-3-PtCl2(2-CF3) | 5100 | 61 | 2200 | 27 |  | 4000 | 46 | 36 | 70.9 | ED50 (MDA-MB-231 [5]): 3200 nM; T/C [11]: 78%; Med tumor weight (Mus musculus [12]): 422 mg; T/C [13]: 72%; T/C (Mus musculus [14]): 100%
3 | meso-4-PtCl2(2-F) | 4800 | 49 | 1500 | 16 | 900 | 1500 | 21 | 12 | 89.9 | T/C [15]: 60%; T/C [16]: 30%; Med tumor weight (Mus musculus [17]): 143 mg; T/C (Mus musculus [18]): 100%
4 | meso-7-PtCl2(2-Br) | 3100 | 30 | 1400 | 15 | 1200 | 4300 | 43 | 13 | 89.3 | T/C [19]: 12%; Med tumor weight (Mus musculus [20]): 57 mg; T/C [21]: 65%; T/C (Mus musculus [22]): 99%
